Consider nine compounds from ChEMBL document CHEMBL2321715, “Design and synthesis of novel 2-methyl-4,5-substitutedbenzo[f]-3,3a,4,5-tetrahydro-pyrazolo[1,5-d][1,4]oxazepin-8(7H)-one derivatives as telomerase inhibitors” (Bioorg Med Chem Lett, 2013).

Calls of active or inactive are those of the source. No cut-off for these calls is given here.

The target in assay [1] is Telomerase reverse transcriptase (Homo sapiens, UniProt O14746). In words: Inhibition of telomerase activity in human MGC803 cells after 24 hrs by TRAP-PCR-ELISA assay. (An ELISA detects its analyte on a solid surface through an enzyme-linked reagent.)
Sequence of Telomerase reverse transcriptase (O14746 whole entry): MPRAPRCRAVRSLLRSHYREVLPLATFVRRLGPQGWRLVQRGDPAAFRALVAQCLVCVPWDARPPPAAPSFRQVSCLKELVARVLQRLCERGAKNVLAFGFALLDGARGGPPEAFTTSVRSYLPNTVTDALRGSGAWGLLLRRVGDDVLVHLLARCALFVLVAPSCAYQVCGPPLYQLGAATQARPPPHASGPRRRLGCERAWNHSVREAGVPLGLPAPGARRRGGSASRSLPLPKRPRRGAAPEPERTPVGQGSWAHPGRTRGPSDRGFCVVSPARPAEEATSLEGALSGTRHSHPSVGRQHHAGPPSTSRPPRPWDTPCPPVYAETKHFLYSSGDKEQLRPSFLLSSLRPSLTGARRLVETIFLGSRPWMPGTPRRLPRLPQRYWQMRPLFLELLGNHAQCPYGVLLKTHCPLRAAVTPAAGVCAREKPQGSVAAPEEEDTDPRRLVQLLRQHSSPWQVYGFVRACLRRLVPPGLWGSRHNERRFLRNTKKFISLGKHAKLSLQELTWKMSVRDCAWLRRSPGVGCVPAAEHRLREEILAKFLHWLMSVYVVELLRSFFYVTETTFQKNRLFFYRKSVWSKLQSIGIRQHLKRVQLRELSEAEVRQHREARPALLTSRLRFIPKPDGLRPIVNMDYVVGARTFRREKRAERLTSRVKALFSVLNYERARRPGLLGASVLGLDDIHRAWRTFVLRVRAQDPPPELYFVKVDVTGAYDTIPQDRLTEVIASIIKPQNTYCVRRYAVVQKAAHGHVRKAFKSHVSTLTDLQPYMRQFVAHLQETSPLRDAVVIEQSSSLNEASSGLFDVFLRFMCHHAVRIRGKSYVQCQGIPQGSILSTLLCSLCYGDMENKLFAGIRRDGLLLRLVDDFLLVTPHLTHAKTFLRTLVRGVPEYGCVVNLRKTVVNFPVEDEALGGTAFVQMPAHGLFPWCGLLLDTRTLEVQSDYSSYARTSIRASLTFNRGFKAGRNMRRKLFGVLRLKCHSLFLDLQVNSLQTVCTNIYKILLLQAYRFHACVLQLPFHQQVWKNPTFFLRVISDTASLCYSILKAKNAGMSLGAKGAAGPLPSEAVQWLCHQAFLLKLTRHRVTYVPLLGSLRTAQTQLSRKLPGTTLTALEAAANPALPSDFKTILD
A further assay relates to MGC-803. In words: Inhibition of PI3K-mediated Akt phosphorylation in human MGC803 cells after 48 hrs by Western blot analysis. Format: cell-based. A digest of the protocol: (§1)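 MGC-803 cells exposed 48 h; lysed in RIPA buffer, protein measured by BCA, […] total protein run on SDS–PAGE and blotted to PVDF. Primary antibodies 1 h in TBS/Tween-20 (0.075%) with 3% Marvel: anti-TERT, anti-β-actin, anti-Cyclin D1, anti-phospho-AKT, anti-AKT, each 1:500. HRP secondaries, ECL detection. DMSO vehicle control; LY used as comparator.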
Background: In western blotting, separated proteins are transferred to a membrane and probed.

Assay [2] is described as follows: Downregulation of TERT expression in human MGC803 cells after 48 hrs by Western blot analysis. The following applies: MGC-803. It is filed as functional, cell-based. A digest of the protocol: as §1
Assay [3] in a line: Downregulation of cyclin D1 expression in human MGC803 cells after 48 hrs by Western blot analysis. Format: functional, cell-based. The following applies: MGC-803. In outline:
as §1

Usually IC50 stands for the concentration needed to halve the response being measured. A high value points to weaker potency in that assay. In assay [1], `CC1=NN2C(=O)COc3ccc(Cl)cc3C2C1` (centres undefined) had an IC50 of 1.71 µM. Besides, the inhibition result in the assay with MGC-803 is “Active”. For the same compound, the result in assay [2] and in assay [3] was Active.
In assay [1], `CC1=NN2C(=O)COc3ccccc3C2C1` (centres undefined) gave an IC50 of 14.8 µM.
`COc1cccc2c1OCC(=O)N1N=C(C)CC21` (centres undefined) had an IC50 in assay [1] of 10.8 µM. In addition, the outcome in assay [2] was Active.
As for `CC1=NN2C(=O)COc3cc([N+](=O)[O-])ccc3C2C1` (centres undefined), in assay [1], it took 6.6 µM to reach half-maximal inhibition (IC50).
Same read-out and setting: the figure for `CC[n+]1c(-c2ccccc2)c2cc(N)ccc2c2ccc(N)cc21` [HOMIDIUM BROMIDE] is 2.39 µM.
For the compound `CC1=NN2C(=O)COc3ccc(C(F)(F)F)cc3C2C1` (centres undefined), the IC50 in assay [1] is 3.14 µM. For the same compound, in assay [2], the outcome was Active.
Compound `CC1=NN2C(=O)COc3c(Br)cc(Br)cc3C2C1` (centres undefined) yielded an IC50 in assay [1] of 0.78 µM. The inhibition entry in the assay on MGC-803 is “Active”. Besides, the outcome in assay [2] and in assay [3] was Active.
With `CC1=NN2C(=O)COc3c(F)cccc3C2C1` (centres undefined), in assay [1], the IC50 amounted to 2.11 µM. The result in assay [2] was Active.
The like results for `CC1=NN2C(=O)COc3cc(C)ccc3C2C1` (centres undefined) were, in that order, 21.9 µM and “Active”.
